Screens deposited in PubChem by several laboratories.
Compounds with a hit are over-represented: about 12% of the library has one in this group of screens.
ROMK primary = human ROMK K+ channel modulation, primary screen | P48048 | Tet-inducible ROMK, thallium flux fluorescence; actives lie on both sides | B-score at 10 µM | actives 2% (n = 130,000) | AID 1918;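 active = signal ratio slope over the read window, or its plate-corrected B-score, at least 3 SD from the plate mean, either direction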;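 also: B-score of the F/F0 ratio slope over 7 to 12 s after thallium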
KCC2 mod = KCC2 (human) Cl- transport modulation; Q9H2X9; KCC2 cells, thallium flux FluoZin-2 fluorescence; B-score of Tl+ flux slope (higher = more flux/activation; lower = inhibition) at 10 µM; actives 2.2% (n = 190,000); AID 1456;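 active = thallium flux slope and its plate-corrected score both differing from the plate sample mean at a set confidence after two filtering rounds, in either direction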;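 also: slope of fluorescence scaled to starting intensity during 10 to 20 s after thallium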
WT yeast gro inh = growth inhibition of WT yeast, mitochondrial fusion screen. actives 2.1% (n = 190,000). mitochondrial fusion phenotypic screen, WT strain. AID 1362. inhibition, % at 10 µM; in the data active = inhibition above about 58%; tested in S. cerevisiae
Diaphorase inh = inhibits diaphorase or chemically oxidizes, flagging diaphorase assay artifacts | diaphorase resazurin-to-resorufin fluorescence, NADH, 16 min; bacterial (C. kluyveri) enzyme, not human | inhibition, % at 20 µM | actives 0.69% (n = 190,000) | AID 1217;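 active = primary screen inhibition at 20 µM above a set limit, cut at about 50% in these data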;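 also: plate controls were DMSO with full reaction for no effect and wells lacking NADH for full effect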
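controls = No-NADH positive control and DMSO neutral control | system = Clostridium kluyveri diaphorase enzyme | timing = reaction incubation of 16 min at room temperature | signal = resorufin fluorescence 544/590 nm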
L major viab = reduces viability of Leishmania major promastigotes. resazurin fluorescence viability. inhibition, % at 10 µM. actives 9% (n = 200,000). AID 1063; in the data active = inhibition above about 50%;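 also: promastigotes grown with compound for 44 hours at 28 °C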
Diaphorase act = diaphorase activation or chemical reduction counter-screen; actives 0.005% (n = 190,000); AID 1229; Diaphorase/resazurin coupled assay, resorufin fluorescence, 16 min; active compounds read high; 1 = vehicle wells, 0 = NADH-free wells; activation factor at 20 µM;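 active = diaphorase activity raised at least twofold by the compound at 20 µM; inactive = activation factor below 2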
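Material: Purified diaphorase enzyme from Clostridium kluyveri | Buffer or medium: 50 mM HEPES pH 7.4 with 4.542 mM MgCl2, 0.005% Tween 20 | Times: 16 min enzyme reaction, ambient temperature | Signal: Red resorufin fluorescence at 544/590 nm excitation/emission | Measure: Increased resorufin signal from activators or reducing compounds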
ROMK retest = retested hit modulating human ROMK potassium channel. shares compounds with ROMK primary. ROMK thallium flux, fluorescence ratio; active compounds read low. normalized thallium flux (F/F0 slope) at 10 µM. actives 54% (n = 3,000). AID 1917;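 active = Flux at 10 µM at least 3 SD below or above vehicle control mean in one or both replicates; inconclusive = no clear call, values can overlap the other calls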
Active calls of the source: *.

Results for O=C(NCc1ccc(Cl)cc1)C(=O)NCC1OCCN1C(=O)c1cccs1 (stereo not given) ?
KCC2 mod: -0.23; WT yeast gro inh: 1; Diaphorase inh: 9; L major viab: -4; Diaphorase act: 0.9

What do the screens show for `CON1C(=O)C(=O)N(OC)C2CCCCC21` (stereo not given)?
KCC2 mod: -0.013; WT yeast gro inh: 22; Diaphorase inh: 7; L major viab: 14; Diaphorase act: 0.9; ROMK retest: inconclusive

Results for Cc1cnc(C(=O)N2CCCC(C(=O)c3cccc(OC(C)C)c3)C2)cn1 (stereo not given) ?
ROMK primary: 0.39; KCC2 mod: 0.44; WT yeast gro inh: -21; Diaphorase inh: 12; L major viab: -4; Diaphorase act: 0.9

Results for O=C(O)c1ccccc1-c1nc2cc(Cl)ccc2c(=O)n1O ?
ROMK primary: -3.2*; KCC2 mod: 0.58; WT yeast gro inh: -12; Diaphorase inh: 10; L major viab: -16; Diaphorase act: 0.9; ROMK retest: 0.068*

How did CN(Cc1ccccc1)c1nc(N)c([N+](=O)[O-])c(Nc2cccc(F)c2)n1 do in these assays?
ROMK primary: 0.77; KCC2 mod: 0.16; WT yeast gro inh: 36; Diaphorase inh: 11; L major viab: 11; Diaphorase act: 0.9

Results for Cc1cc(C)n(-c2cccc(CN3CCC(CO)(Cc4ccccc4)CC3)c2)n1 ?
ROMK primary: -1.3; KCC2 mod: -1.3; WT yeast gro inh: 16; Diaphorase inh: 15; L major viab: 9; Diaphorase act: 0.8

Results for Cc1cccc(NC2=NC(C)(C)N=C(N)N2)c1 ?
ROMK primary: 0.77; KCC2 mod: 0.64; WT yeast gro inh: -7; Diaphorase inh: -2; L major viab: -3; Diaphorase act: 1

Results for COCCN(Cc1ccccc1)C(=S)Nc1ccc(Cl)cc1 ?
ROMK primary: 6*; KCC2 mod: -1.1; WT yeast gro inh: 50; Diaphorase inh: 13; L major viab: 46; Diaphorase act: 0.9; ROMK retest: 0.081

What do the screens show for `Cc1ccc2c(CSc3nnc(C4CC4)n3N)cc(=O)oc2c1`?
KCC2 mod: -1; WT yeast gro inh: 11; Diaphorase inh: 12; L major viab: 14; Diaphorase act: 0.9

How did Cc1cc(C)c2cc(CN(CCCN(C)C)C(=S)NCc3ccccc3)c(=O)[nH]c2c1 do in these assays?
ROMK primary: -3.7*; KCC2 mod: -0.052; WT yeast gro inh: 8; Diaphorase inh: 2; L major viab: 100*; Diaphorase act: 1; ROMK retest: 0.054*

What do the screens show for `Cc1c(NC(=O)/C(C#N)=C/c2ccc(-c3ccc(Cl)cc3)o2)c(=O)n(-c2ccccc2)n1C`?
ROMK primary: -2.6*; KCC2 mod: -3; WT yeast gro inh: 17; Diaphorase inh: 12; L major viab: 9; Diaphorase act: 0.9; ROMK retest: 0.08

Results for COc1ccc2c(c1)CCc1c(C(=O)N3CCCCCC3)noc1-2 ?
ROMK primary: -0.57; WT yeast gro inh: -3; Diaphorase inh: 20; L major viab: 3; Diaphorase act: 0.8

What do the screens show for `CCC(=O)NC(Nc1c(C)n(C)n(-c2ccccc2)c1=O)C(Cl)(Cl)Cl` (stereo not given)?
ROMK primary: 1.8; KCC2 mod: 0.76; WT yeast gro inh: 0; Diaphorase inh: 5; L major viab: 3; Diaphorase act: 1

What do the screens show for `CC(=O)N(C(C)=O)N1C(=O)/C(=C/c2ccc(Cl)cc2)SC1=S`?
ROMK primary: -3.2*; KCC2 mod: -0.69; WT yeast gro inh: 11; Diaphorase inh: 10; L major viab: 34; Diaphorase act: 0.9; ROMK retest: 0.053*

What do the screens show for `COc1cccc(/C(N)=N/OC(=O)Cc2ccccc2[N+](=O)[O-])c1`?
ROMK primary: -0.16; KCC2 mod: -1; WT yeast gro inh: 12; Diaphorase inh: 8; L major viab: 4; Diaphorase act: 0.9

What do the screens show for `O=C(Cn1c(=O)n(CCc2c[nH]c3ccccc23)c(=O)c2cccnc21)Nc1ccccc1F`?
ROMK primary: 2.8*; KCC2 mod: -0.098; WT yeast gro inh: 26; Diaphorase inh: 14; L major viab: 19; Diaphorase act: 0.9; ROMK retest: 0.078

Results for Cc1ccc(S(=O)(=O)NCC(=O)OC(C)C(=O)Nc2ncc(Cl)cc2Cl)cc1 (stereo not given) ?
KCC2 mod: 0.2; WT yeast gro inh: -10; Diaphorase inh: 11; L major viab: 1; Diaphorase act: 0.9

How did Cc1ccc(Cl)cc1N1CCN(S(=O)(=O)c2ccc3[nH]c(=O)c(=O)[nH]c3c2)CC1 do in these assays?
ROMK primary: 0.27; KCC2 mod: -0.075; WT yeast gro inh: -2; Diaphorase inh: 15; L major viab: -2; Diaphorase act: 0.8

Results for Cc1cc(C)nc(S/C=C/C(=O)c2ccc(F)cc2)n1 ?
KCC2 mod: 1.2

What do the screens show for `CSc1ccc(/C=C(\C#N)C(=O)NC2CCCCC2)cc1`?
ROMK primary: -2.5*; KCC2 mod: -0.53; WT yeast gro inh: -25; Diaphorase inh: 0; L major viab: -1; Diaphorase act: 1; ROMK retest: 0.054*

How did CCOC(=O)C1=NN(C(=O)Cc2ccccc2)C(O)(C(C)(C)C)C1 (stereo not given) do in these assays?
ROMK primary: -13*; KCC2 mod: 0.37; WT yeast gro inh: 2; L major viab: -6; ROMK retest: 0.077

How did CCCC(c1nnnn1C(C)(C)C)N1CCN(c2ccccc2)CC1 (stereo not given) do in these assays?
ROMK primary: -13*; KCC2 mod: 0.00076; WT yeast gro inh: 2; Diaphorase inh: 2; L major viab: -6; Diaphorase act: 1; ROMK retest: 0.083

How did N#C/C(=C\c1cccc(Cl)c1)c1n[nH]c(Cn2cncn2)n1 do in these assays?
ROMK primary: -2.6*; KCC2 mod: -1.7; WT yeast gro inh: 9; Diaphorase inh: 20; L major viab: -8; Diaphorase act: 0.8; ROMK retest: 0.053*

What do the screens show for `O=C(CO/N=C/c1c(Cl)cccc1Cl)NNC(=O)c1cccc(Cl)c1`?
ROMK primary: -0.3; KCC2 mod: 1.4

Results for Cc1ccccc1-c1noc(-c2ccccc2C(=O)NCC2CCCO2)n1 (stereo not given) ?
ROMK primary: -0.27; KCC2 mod: -0.79
